# DAGLB inh = diacylglycerol lipase beta (human) inhibition | inhibition, % at 5.17 µM | HEK293T DAGLB membrane lysate, EnzChek fluorogenic substrate | hit rate 0.059% among 340,000 | Q8NCG7; in the data active means inhibition above about 34%;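 further: 0% = enzyme with vehicle and 100% = wells lacking enzyme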
# Target sequence (Q8NCG7 whole entry, looked up): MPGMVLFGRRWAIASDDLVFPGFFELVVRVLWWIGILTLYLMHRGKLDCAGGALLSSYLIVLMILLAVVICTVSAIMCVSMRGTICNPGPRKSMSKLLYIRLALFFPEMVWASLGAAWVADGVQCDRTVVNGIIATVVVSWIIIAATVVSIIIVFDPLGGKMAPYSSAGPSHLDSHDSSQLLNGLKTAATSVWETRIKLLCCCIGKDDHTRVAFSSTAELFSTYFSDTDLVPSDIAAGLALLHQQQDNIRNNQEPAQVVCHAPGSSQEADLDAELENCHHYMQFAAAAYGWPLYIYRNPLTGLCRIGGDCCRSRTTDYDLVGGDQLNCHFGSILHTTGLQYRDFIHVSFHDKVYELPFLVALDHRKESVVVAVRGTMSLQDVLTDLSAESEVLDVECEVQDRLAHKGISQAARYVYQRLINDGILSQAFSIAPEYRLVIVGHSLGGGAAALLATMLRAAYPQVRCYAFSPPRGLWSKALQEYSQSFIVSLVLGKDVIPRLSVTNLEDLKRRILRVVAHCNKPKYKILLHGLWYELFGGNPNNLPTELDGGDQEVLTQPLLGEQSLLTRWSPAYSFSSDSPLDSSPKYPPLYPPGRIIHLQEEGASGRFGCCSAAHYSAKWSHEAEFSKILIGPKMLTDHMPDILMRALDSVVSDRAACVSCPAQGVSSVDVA
# HCV NS3 hel inh = blocks Hepatitis C virus NS3 helicase unwinding. hit rate 0.56% among 290,000. NS3 helicase DNA unwinding, Cy5 molecular beacon fluorescence. inhibition, % at 10.9 µM. AID 1800;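 active means inhibition above the mean of all tested compounds plus 3 SD, set per campaign, cut at about 35% in these data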;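 further: 0% = DMSO wells and 100% = thioflavine S control wells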
#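 Assay system: hepatitis C virus NS3 helicase domain fragment enzyme. Also added: annealed dual-labelled DNA beacon duplex, ATP-started. Timing: 1 h reaction at 25 °C, ATP-initiated. Technique: Cy5 fluorescence at 0 and 60 min, beacon hairpin quenching. Evaluation: % inhibition of unwinding. Replication: one well per compound.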
# GPR7 antag = human neuropeptides B/W receptor 1 antagonism; AID 1861; GPR7-expressing cells, fluorescence antagonist assay; hit rate 1.1% among 290,000; inhibition, % at 4.4 µM; P48145; in the data active means inhibition above about 16%, passing the limit was not always enough;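 further: cells stimulated with the agonist NPW; 0% = agonist with vehicle and 100% = vehicle without agonist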
# DNA FID counter = fluorescent intercalator displacement, NS3 helicase counter-screen. DNA fluorescent intercalator displacement, fluorescence. inhibition, % at 7.9 µM. hit rate 0.17% among 290,000. AID 1845; in the data active means inhibition above about 37%;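 further: 0% = vehicle and 100% = reference compound; higher means more ethidium bromide displaced from hairpin DNA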
# HCV core dimer = blocks dimerization of HCV core protein; TR-FRET GST/Flag-core106 dimerization, 1536-well; inhibition, % at 5 µM; hit rate 0.33% among 300,000; AID 1899;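 active means inhibition above the mean of all tested compounds plus 3 SD, set per screening campaign, cut at about 45% in these data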
#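 Assay system: tagged HCV core106 pair (GST and Flag); medium: KF-containing HEPES buffer, pH 7.45, DTT, CHAPS, BSA; also added: Eu donor and XL665 acceptor anti-tag antibodies; dosing: 5 µM single dose; timing: compound-protein-antibody incubation 4 h at 22.5 °C; signal: TR-FRET 671 and 617 nm emission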
# GRK2 aptamer HTS = human GRK2 inhibition via aptamer displacement; P25098; bead flow cytometry, FAM-aptamer displacement from GRK2; inhibition of aptamer binding, % at 10 µM; hit rate 0.59% among 330,000;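 active means inhibition of aptamer binding above 40%, roughly 3 SD of noise, on plates passing a quality check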;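 further: median bead fluorescence of bound FAM aptamer so fluorescent compounds give negative values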
# GRK2 CP1 = human GRK2 inhibition confirmation, cherry pick 1 | aptamer displacement, % at 10 µM | hit rate 4% among 2,000 | bead-bound GRK2, FAM-aptamer displacement, flow cytometry | shares compounds with GRK2 aptamer HTS;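 active means aptamer displacement above 40%, near three times the noise of non-fluorescent compounds, on plates passing quality checks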;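 further: negative values mostly reflect intrinsic compound fluorescence rather than true enhancement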
# FAM quench CP1 = quenches fluorescent RNA aptamer, GRK2 hit artifact | AID 504580 | 2,000 tested, under 10 active | fluorescence response (% of DMSO), % at 10 µM | Carboxyfluorescein RNA aptamer on beads, flow cytometry quenching; active compounds read low | shares compounds with GRK2 aptamer HTS;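 active means compounds that quench the bead-bound fluorescent RNA probe, cutting fluorescence to under half of the solvent control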;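 further: counterscreen run without GRK2 so only probe quenching by compound is measured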
# GRK2 CP2 = human GRK2 inhibition confirmation, cherry pick 2 | shares compounds with GRK2 aptamer HTS | bead-bound GRK2, FAM-aptamer displacement, flow cytometry | inhibition of aptamer binding, % at 10 µM | 360 tested, under 10 active | AID 504782;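 active means inhibition of aptamer binding above 40%, about triple the noise seen with nonglowing compounds, on plates passing quality control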;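 further: negative values mostly come from compounds that fluoresce themselves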
# FAM quench CP2 = quenches fluorescent RNA aptamer, GRK2 hit artifact; shares compounds with GRK2 aptamer HTS; fluorescence response vs DMSO, % at 10 µM; carboxyfluorescein RNA aptamer beads, flow cytometry quenching; active compounds read low; 360 tested, under 10 active;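 active means response vs DMSO under 50%, meaning signal dropped by over half, treated as fluorescence quencher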;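 further: labelled aptamer on streptavidin beads without GRK2 as a quench counter-screen; 100% = bead fluorescence of DMSO wells and lower means quenching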
# Starred values were filed as active, the others as inactive; . = no result given. An excerpt weighted towards active compounds, which were near 2.2% of everything screened.
SMILES,DAGLB inh,HCV NS3 hel inh,GPR7 antag,DNA FID counter,HCV core dimer,GRK2 aptamer HTS,GRK2 CP1,FAM quench CP1,others
O=C(CSc1oc(-c2ccc(F)cc2)nc1S(=O)(=O)c1ccc(F)cc1)NCC1CCCO1 (centres undefined),0.5,-2.9,-16.1,-2.4,2.9,1.0,.,.,
CC(NC(=O)COC(=O)c1c[nH]c2ccccc12)c1ccccc1 (centres undefined),1.5,.,.,.,.,31.0,-1.3,99.9,
COCC(=O)N1CCC(Oc2ccc(C(=O)NCc3cnc(C)cn3)cc2)CC1,-1.9,9.6,-11.5,-2.4,2.5,1.0,.,.,
COc1ccc2cc(C#N)c(SCC(=O)N3CC(=O)Nc4ccccc43)nc2c1,1.4,-4.3,-1.0,0.9,-2.0,0.0,.,.,
C/C=C(/C)C(=O)Nc1cccc(C2=NOC3(C2)C[C@H](C(N)=O)N(C(=O)Cc2ccc([N+](=O)[O-])cc2)C3)c1 (some centres undefined),1.3,.,.,.,7.0,0.0,.,.,
Cc1noc(C)c1COc1ccc(C(=O)OCC(=O)NCc2ccccc2Cl)cc1,-1.2,-5.7,6.0,-27.4,-1.5,4.0,.,.,
Oc1ccc(C[C@H]2CNCCN2CCc2cc(C(F)(F)F)cc(C(F)(F)F)c2)cc1,1.3,.,.,.,-15.4,44.0*,.,.,GRK2 CP2=15.2;FAM quench CP2=101.0
CCOc1ccc(C(=O)C(CCC(CN(C)C)C(=O)c2ccc(OCC)cc2)CN(C)C)cc1 (centres undefined),0.8,-64.7,19.3,14.4,.,.,.,.,
COc1ccccc1Oc1c(C)oc2c(CN3CCOCC3)c(O)ccc2c1=O,0.3,3.8,-6.3,-12.6,1.1,58.0*,3.3,99.4,
O=c1c2c([N+](=O)[O-])cc([N+](=O)[O-])cc2nc2ccccn12,3.9,13.0,-14.9,11.0,38.0,69.0*,-0.8,97.6,
CCOc1ccc(N2Cc3ccccc3C2)cc1,3.5,8.3,-9.4,-5.7,43.6,3.0,.,.,
COc1cccc(NC(=O)CSc2nnc(-c3cc(C)n(-c4ccccc4)c3C)o2)c1,-4.6,-5.8,-6.2,-18.6,0.6,98.0*,1.5,102.8,
CNc1ccccc1C(=O)OCC(=O)c1ccccc1,-6.2,-1.7,-5.7,-7.5,6.8,.,.,.,
COc1cccc(NC(=O)C2(S(=O)(=O)c3ccc(Cl)cc3)CC2)c1,-3.8,1.2,-4.1,-10.4,-1.4,4.0,.,.,GRK2 CP2=-14.3;FAM quench CP2=101.0
COc1ccc(S(=O)(=O)N2CCCCC2)cc1NC(=O)CSc1nnc(C2CC2)n1C,-2.1,.,.,.,.,1.0,.,.,
COC(CN1C(=O)C(=O)/C(=C(/O)c2ccccc2)C1c1ccccn1)OC (centres undefined),2.2,0.4,10.1,11.6,-1.3,4.0,.,.,
Cc1nnc(SCc2c(Cl)cccc2Cl)n(N)c1=O,1.2,-3.4,4.1,-8.3,3.4,61.0*,4.0,95.2,
COc1ccc(CC(=O)NC2CC(C)(C)NC(C)(C)C2)cc1,0.0,-1.1,-9.7,0.1,-0.9,42.0*,-0.4,99.5,
OC(c1cccc(OCc2ccccc2)c1)c1nnc(-c2ccccc2)o1 (centres undefined),-5.4,-3.9,2.7,-13.8,8.2,0.0,-1.1,94.8,
O=C(c1ccc(Cl)c(S(=O)(=O)N2CCc3ccccc3C2)c1)N1CCN(c2ccccc2)CC1,-10.9,-14.0,3.7,-24.9,22.3,0.0,-0.1,102.2,
C/C(=N\Nc1nc2ccccc2[nH]1)c1ccc(N2CCOCC2)cc1,4.1,4.8,-10.4,6.2,-15.5,52.0*,-0.4,100.7,
CC(=O)c1ccc(-n2nncc2C(C)(C)C)cc1,4.2,7.5,2.7,-0.2,-3.0,1.0,.,.,
COc1cccc(OC)c1C(=O)n1nc(C)cc1C,-0.2,6.3,-10.5,-2.6,-0.5,15.0,-1.6,101.8,
COc1cc(/C=C/C(=O)Nc2ccc3nc4n(c(=O)c3c2)CCCC4)cc(OC)c1OC,-0.4,-7.5,-8.6,-15.6,-7.0,92.0*,1.5,99.3,
Cc1ccc(NC(=O)c2cc(NC(=O)/C=C\C(=O)O)ccc2N2CCCCC2)cc1,4.2,27.8,-29.9,-45.7,21.5,2.0,.,.,
SMILES,DAGLB inh,HCV NS3 hel inh,GPR7 antag,DNA FID counter,HCV core dimer,GRK2 aptamer HTS,GRK2 CP1,FAM quench CP1,others
Cc1cc(C(C)(C)C)oc1C(=O)N(CC(=O)NC1CCCC1)c1c(C)cccc1C,-17.9,0.0,16.5,-31.2,4.4,2.0,.,.,
CCN(C(=O)COC(=O)CCC(=O)c1ccc(Cl)cc1)c1c(N)n(Cc2ccccc2)c(=O)[nH]c1=O,0.7,.,.,.,.,.,.,.,
COc1ccc(CC(=O)N(C)Cc2ccc(OC(F)F)cc2)cc1S(=O)(=O)N1CCOCC1,-6.3,.,.,.,.,.,.,.,
Clc1ccc(CN2C3=NCCCN3c3ccccc32)cc1,0.5,-9.0,4.0,9.9,-1.5,0.0,.,.,
O=C(N/N=C/c1ccc(Cl)cc1)c1ccc2c(c1)OCO2,-3.9,4.2,12.7,-4.2,1.0,59.0*,-8.8,120.1,
O=c1[nH]c(CN2CCN(C/C=C/c3ccccc3)CC2)nc2ccccc12,-1.0,-2.7,11.3,1.2,-1.2,2.0,.,.,GRK2 CP2=19.1;FAM quench CP2=98.0
CC1CCc2c(sc3nc(C(C)(C)C)nc(N4CCN(C(=O)CCl)CC4)c23)C1 (centres undefined),9.0,-15.2,14.5,-27.2,16.6,0.0,.,.,
Cc1c(C(=O)Nc2ccc(F)cc2)oc2ccc(S(=O)(=O)N3CC(C)CC(C)C3)cc12 (centres undefined),-2.4,3.5,-10.6,-2.5,-0.8,12.0,-3.1,99.8,
O=C1CC(=O)N(Cc2ccco2)C(=S)N1,9.7,22.5,1.2,-10.3,1.8,68.0*,-4.5,98.6,
O=C(COC(=O)COc1ccccc1[N+](=O)[O-])NCc1ccc2c(c1)OCO2,-0.1,.,.,.,.,43.0*,2.1,96.0,
COc1cc(C2Nc3cccc4cccc(c34)N2)ccc1OC(C)=O,3.2,0.3,-15.5,1.9,-4.6,0.0,.,.,
COCCCNC(=O)CNC(=O)c1nn(-c2ccc(OC)cc2OC)c(=O)c2ccccc12,0.2,1.0,-13.6,-8.0,-4.3,4.0,-1.5,103.6,
C[C@H]1CCC2[C@](C)(CO)[C@@H](O)CC[C@]2(C)[C@@]12CCC(CO)(CCO)O2 (some centres undefined),3.2,4.0,-10.3,-27.0,4.6,44.0*,.,.,GRK2 CP2=13.6;FAM quench CP2=102.0
O=C(OCc1cn([C@H]2CN(CC3CCCCC3)[C@@H](c3ccc(Cl)cc3)C[C@@H]2O)nn1)c1ccccc1,-5.7,.,.,.,.,.,.,.,
Cc1cnc(C(=O)OC(C)C(=O)Nc2cccc3ccccc23)cn1 (centres undefined),1.8,.,.,.,-7.2,7.0,.,.,
